Screening results deposited in PubChem BioAssay by Broad Institute.
PfHsp90 set2 – inhibits growth of yeast expressing Plasmodium falciparum Hsp90; S. cerevisiae expressing PfHsp90, BacTiter-Glo ATP, 48 h; yeast lacking PDR1 and PDR3 efflux regulators; inhibition, % at 9.4 µM; hit rate 0.32% among 310,000; AID 504621;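 active = every replicate shows inhibition above about 80%, whatever the replicate mean, limit read from the data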;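 note: 0% = DMSO neutral controls and 100% = 20 µM radicicol positive controls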
HSF-1 act – increases HSF-1 driven luciferase reporter signal; AID 504408; activation, % at 9 µM; hit rate 1.7% among 300,000; NIH3T3-HGL HSF-1 luciferase reporter, MG132, 8 h; 100% = twice DMSO control signal;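 active = mean replicate activation of at least 50% with a set share of replicates each reaching 50%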;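 note: 0% = median of the neutral control wells and 100% = twice that signal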
CaV13 ICDI inh – Primary screen for inhibitors of IQ motif and Ca2+-dependent inactivation inhibitor domain binding in CACNA1D, Förster resonance energy transfer in living cells, …; HEK cells, CFP/YFP FRET ICDI-IQ, plate reader, 10 min; percent FRET-ratio fall versus neutral wells; inhibition, % at 12.3 µM; hit rate 0.098% among 340,000;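 active = mean replicate inhibition of at least 30% and at least 1% of replicates passing that level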;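 note: 0% = median of the neutral control wells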
PvdQ acylase – blocks Pseudomonas aeruginosa PvdQ acylase activity; hit rate 0.063% among 340,000; AID 488965; purified PvdQ acylase, fluorescence plate reader; inhibition, % at 10 µM; in the data active = inhibition above about 30%, passing the limit was not always enough;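 note: 0% = vehicle neutral wells and 100% = reference inhibitor wells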
T cruzi repl – blocks replication of Trypanosoma cruzi; T. cruzi beta-gal in NIH3T3, luminescence, 90 h; inhibition, % (test concentration not listed); hit rate 1.4% among 300,000;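 active = mean inhibition across valid replicates above about 55%, limit read from the data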;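 note: signal also drops with host cell toxicity which is not excluded here; 0% = plate median of DMSO wells and 100% = zero luminescence signal; higher percent means less beta-gal luminescence so fewer parasites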
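Material: NIH/3T3 host cells with β-galactosidase reporter T. cruzi; Input: 5,000 host fibroblasts per well; Medium: DMEM, 2% fetal bovine serum; Compound: 50 nL DMSO compound solution per well; Schedule: 3 h host attachment, then at least 90 h co-culture; Detection: luminescent β-galactosidase signal after 60 min lysis.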
N-glyco inh – N-linked glycosylation inhibition; D54 ERlucT glycosylation luciferase reporter, 24 h; percent of 100 nM tunicamycin response; reporter increase, % at 12.5 µM; AID 588692; hit rate 0.23% among 360,000;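 active = mean luciferase reporter signal, scaled so untreated is 0 and the glycosylation-blocking control 100, at or above a set limit in every replicate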;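 note: luciferase carries N-glycosylation sites so blocking glycosylation raises the light; 0% = median of neutral control wells and 100% = median of 100 nM tunicamycin wells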
An asterisk follows results filed as active; ? = inconclusive; nt = not tested or not shown. Hits are enriched below; roughly 3% of the tested compounds scored in any of these assays.

SMILES	PfHsp90 set2	HSF-1 act	CaV13 ICDI inh	PvdQ acylase	T cruzi repl	N-glyco inh
Cn1c(O)c(C=Nc2ccc(Br)cc2)sc1=O	-4	58*	-5	-16	-3	-1
COc1cc(NC(=O)c2ccc(-c3c(C)noc3C)c3ccoc23)cc(OC)c1OC	nt	nt	-9	nt	nt	33*
CC(C)n1ncc2c(C(=O)NCC(=O)Nc3ccccc3Br)cc(C3CC3)nc21	0	nt	nt	-16	nt	3
CCOC(=O)Nc1ccc2c(c1)N(C(=O)CN1CCN(C)CC1)c1ccccc1S2	nt	?	-8	-10	71*	-1
CN(C)c1ccc(CNC(=O)C2(C)Cc3c(-c4cccc(C(F)(F)F)c4)ccnc3O2)cc1 (centres undefined)	nt	nt	-4	nt	nt	8
COc1ccc(N/C=C2/Sc3ccccc3NC2=O)cc1	-14	24	-3	-10	68*	-1
N#Cc1ccccc1NC(=O)C1CCCO1 (centres undefined)	nt	nt	-6	nt	nt	-1
Cc1cccc(-n2ncc3c(N)ncnc32)c1	-8	24	-4	12	-2	4
CN(C)c1ncccc1-c1nc2ccccc2s1	-19	10	12	-14	-8	0
CCCCCCCCCCCCCCCC[N+](C)(C)CCl	105*	nt	-6	-19	nt	-7
COc1ccccc1OCC(=O)Nc1ncc(C)s1	-25	nt	-6	-6	nt	-11
O=C(OCCOc1ccccc1)c1n[nH]c2ccccc12	9	67*	-15	-20	-16	-3
O=C(O)Cn1c2c(c3ccccc31)CSc1ccc(Cl)cc1-2	1	269*	-20	-14	-6	2
Cc1ccccc1C(=O)N1N=C(c2ccc(NS(C)(=O)=O)cc2)CC1c1cccs1 (centres undefined)	-32	-7	-2	-16	1	1
COC(=O)C1=C(C)C(c2ccc(OC)cc2OC)NC(=O)N1 (centres undefined)	0	-3	nt	-7	-1	4
O=C(CSc1cccc[n+]1[O-])CSc1cccc[n+]1[O-]	8	-1	-9	-16	67*	3
CCCCCN(C(=O)CCC(=O)OCC(=O)NCCc1ccccc1)c1c(N)n(CCCC)c(=O)[nH]c1=O	nt	nt	-5	nt	nt	2
O=C1CCc2cc(S(=O)(=O)NC(Cc3ccccc3)C(=O)NCCC3=CCCCC3)ccc2N1 (centres undefined)	6	8	66*	-20	6	-3
C=CCn1c(O)c(C2=c3ccccc3=NC2=O)c2ccccc21	110*	257*	-20	0	?	10
Cc1c(O)cc2c(c1O)C(=O)CC(c1ccccc1)O2 (centres undefined)	28	-10	nt	-8	4	43*
CSC(=NC#N)N1CCN(c2ccc(Cl)cc2)CC1	-24	56*	-4	-9	-28	1
Clc1ccc(/C=C/c2nc3ccccc3[nH]2)cc1	59	19	-5	0	33	-14
Cc1ccc(N=C2C(=S)N(c3ccc(C)cc3)C(=N)N2/N=C/c2ccc(Cl)cc2)cc1	-17	108*	-4	-12	-4	1
CCN1CCN(c2ccc(S(=O)(=O)N3CCOCC3)cc2NC(=O)CC(NC(C)=O)c2ccccc2)CC1 (centres undefined)	nt	nt	-16	3	nt	-1
COCCN1C[C@@H](CO)O[C@@H](n2cnc3c(N(C)C)ncnc32)C1	nt	nt	-10	nt	nt	1
SMILES	PfHsp90 set2	HSF-1 act	CaV13 ICDI inh	PvdQ acylase	T cruzi repl	N-glyco inh
Cc1cc(Br)c2nc(-c3ccc(Cl)cc3)c(Cc3cccc(Cl)c3)n2c1	nt	nt	-8	nt	nt	nt
COc1ccccc1-c1cc(C(F)(F)F)nc(S(=O)(=O)CCCC(=O)N2CCOCC2)n1	-49	-60	nt	-12	-16	-6
CCOc1cc(N2CCOCC2)c(OCC)cc1NC(=O)CN1C(=O)NC(Cc2ccccc2)C1=O (centres undefined)	-22	0	nt	-9	1	2
CCN(CC(=O)Nc1cccc(OC)c1)CC(=O)Nc1ccccc1C	7	23	-5	-2	-1	-1
CSc1n[nH]c(-c2cccs2)n1	nt	nt	-4	nt	nt	nt
N=C1C(c2nc3ccccc3s2)=C(O)CN1C1CCCCC1	-1	54*	-4	-9	12	-6
CC(=O)Nc1cccc(C(=O)NN2C(=O)NC3(CCC(C)CC3)C2=O)c1 (centres undefined)	nt	nt	-6	nt	nt	2
CCn1c(=O)n(CC)c2cc(N3CCCC3)c(NC(=O)c3cc(Br)ccc3OC)cc21	nt	6	-2	nt	64*	nt
CCN(CC)S(=O)(=O)c1cccc(C(=O)/C=C2/N(C)c3ccccc3C2(C)C)c1	-14	24	-48	-15	57*	-4
CC(C)C[C@H]1COc2c(Cl)cccc2S(=O)(=O)N1Cc1ccc(F)cc1F	nt	nt	-5	nt	nt	nt
CCN1/C(=C/C(C)=C/c2sc3ccccc3[n+]2CC)Sc2ccccc21	72	-9	-10	-7	45	-17
COc1ccc(C(=O)C(=O)N2CCN(S(=O)(=O)c3cccc4c(N(C)C)cccc34)CC2)cc1OC	nt	nt	-11	nt	nt	nt
COc1ccc(CNCCC(c2ccc(OC(C)C)cc2)C(C)C)cc1OC (centres undefined)	2	-1	-8	-10	73*	-2
O=C(NCc1ccccc1)[C@@H]1CCCN1C(=O)[C@H]1CCCN1C(=O)c1cccs1	nt	nt	-11	nt	nt	nt
O=C(CSc1nnc(-c2ccc(Br)o2)n1Cc1ccccc1)c1ccccc1F	26	72*	nt	-6	8	0
O=c1[nH]c2ccccc2nc1-c1ccc(Cl)cc1	-14	59*	-4	-13	-19	-1
Cc1ccc(NC(=O)/C=C/c2cccs2)c([N+](=O)[O-])c1	-23	63*	-5	-2	-40	2
Clc1ccc(/C=C/c2nc3ccccc3[nH]2)c(Cl)c1	nt	-36	-4	-22	58*	-16
Cc1cccn2cc(COc3ccc(-c4ccccc4)cc3)nc12	1	69*	-2	7	21	-14
Cc1cc(S(=O)(=O)Nc2ccc(C(=O)NC3CC3)cc2)ccc1F	nt	nt	-7	nt	nt	1
O=c1[nH]c(CSc2ncnc3sccc23)nc2ccccc12	4	56*	-2	-8	-1	0
O=C(CSc1nccc(-c2cccs2)n1)Nc1cccc(Cl)c1	-7	16	0	-10	0	-2
CC1(c2nnnn2-c2ccc3c(c2)OCCO3)CCC(=O)N1CC(F)(F)F (centres undefined)	nt	nt	-8	nt	nt	nt
CCc1c(C(=O)NC(C)C2CCCO2)csc1C (centres undefined)	4	-1	nt	-3	0	0
O=C1Nc2ccccc2-n2nnnc2C1N1CCN(c2ccc(C(F)(F)F)cc2[N+](=O)[O-])CC1 (centres undefined)	nt	nt	-14	nt	nt	nt
